Experimental data collected from several papers.
Lines come from different studies, so protocols differ.
Target: Ephrin type-A receptor 1 (EPHA1, Homo sapiens, UniProt P21709)
One construct used (P21709 26-976): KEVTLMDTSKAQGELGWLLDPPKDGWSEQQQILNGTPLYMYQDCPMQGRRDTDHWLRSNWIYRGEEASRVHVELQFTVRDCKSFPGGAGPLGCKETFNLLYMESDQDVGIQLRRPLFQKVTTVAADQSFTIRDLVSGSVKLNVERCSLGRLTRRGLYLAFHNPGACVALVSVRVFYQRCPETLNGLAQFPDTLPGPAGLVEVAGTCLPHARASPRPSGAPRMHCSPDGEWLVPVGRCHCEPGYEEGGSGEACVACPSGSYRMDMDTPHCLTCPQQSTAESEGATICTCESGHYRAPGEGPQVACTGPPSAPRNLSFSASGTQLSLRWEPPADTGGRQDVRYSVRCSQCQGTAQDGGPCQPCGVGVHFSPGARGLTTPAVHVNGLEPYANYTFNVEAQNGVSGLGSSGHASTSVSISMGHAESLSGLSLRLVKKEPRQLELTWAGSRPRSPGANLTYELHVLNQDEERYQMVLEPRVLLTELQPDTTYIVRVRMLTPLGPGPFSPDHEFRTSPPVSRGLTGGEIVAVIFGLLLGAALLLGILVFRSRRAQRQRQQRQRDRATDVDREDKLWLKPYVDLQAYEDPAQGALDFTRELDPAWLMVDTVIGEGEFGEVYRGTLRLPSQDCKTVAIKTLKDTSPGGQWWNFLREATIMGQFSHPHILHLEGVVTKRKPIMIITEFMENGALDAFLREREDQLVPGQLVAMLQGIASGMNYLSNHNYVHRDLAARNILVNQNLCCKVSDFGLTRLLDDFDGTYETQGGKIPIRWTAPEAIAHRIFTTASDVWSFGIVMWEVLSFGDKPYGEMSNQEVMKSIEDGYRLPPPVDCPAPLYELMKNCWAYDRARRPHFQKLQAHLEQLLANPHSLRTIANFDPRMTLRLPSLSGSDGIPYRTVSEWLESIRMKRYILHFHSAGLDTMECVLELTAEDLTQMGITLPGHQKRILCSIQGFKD

| Structure (SMILES) | assay | setting | remaining binding [%] |
| --- | --- | --- | --- |
| Cc1cnc(Nc2ccc(C(=O)N3CCC(N4CCCC4)CC3)cc2)nc1-c1cc2ccccc2s1 | binding, competition with immobilised ligand | 1 µM | 3.9 |
| CCS(=O)(=O)c1cc2cc(C[C@@](O)(CC(C)(C)c3ccc(F)cc3C(N)=O)C(F)(F)F)[nH]c2cn1 | cell-free assay, competition with immobilised ligand | 1 µM | 99 |
| O=C(NCCCN1CCOCC1)c1ccc(Nc2nccc(-c3cc4ccccc4s3)n2)cc1 | binding, competition with immobilised ligand | 1 µM | 44 |
| CCC(=O)N[C@H]1CC[C@@H](C(=O)N(C)c2ccc(-c3nc4ccccc4o3)cc2)C1 | cell-free assay, competition with immobilised ligand | 1 µM | 100 |
| c1cncc(-c2cccc(Nc3nccc(NC4CCCCC4)n3)c2)c1 | binding, competition with immobilised ligand | 10 µM | 51 |
| O=C(NCC1CCOCC1)c1n[nH]cc1NC(=O)c1c(F)cccc1F | binding, competition with immobilised ligand | 1 µM | 100 |
| Cc1nccc(COC(=O)N2C[C@@H]3[C@@H](CNC(=O)c4ccc5[nH]nnc5c4)[C@@H]3C2)n1 | cell-free assay, competition with immobilised ligand | 1 µM | 100 |
| CN(CCCC(F)(F)F)c1nccc(-c2cnn3ncccc23)n1 | binding | 1 µM | 76 |
| COc1cnc(Nc2cccc(S(N)(=O)=O)c2)nc1N1CCN(c2ccccc2)CC1 | binding, competition with immobilised ligand | 1 µM | 100 |
| CSc1cccnc1N1CCN(Cc2nc3ccccc3[nH]2)CC1 | cell-free assay, competition with immobilised ligand | 1 µM | 100 |
| CN(C)c1ncc(F)c(-c2cnn3ncccc23)n1 | binding | 1 µM | 98 |
| O=C(NCCCN1CCOCC1)c1ccc(Nc2ncc(Cl)c(-c3ccc(Cl)s3)n2)cc1 | binding, competition with immobilised ligand | 1 µM | 46 |
| CN(C)c1nccc(-c2cnc3ncccn23)n1 | binding | 1 µM | 93 |
| CC(=O)C1=C(C)N(c2cccc(C(F)(F)F)c2)C(=O)N[C@@H]1c1ccc(C#N)nc1 | cell-free assay, competition with immobilised ligand | 1 µM | 100 |
| N[C@@H]1CCN(c2nccc(-c3cnn4ncccc34)n2)C1 | binding | 1 µM | 100 |
| Nc1ncc2c(n1)-c1c([nH]c3ccc(C#CC4CC4)cc13)CCCC2 | binding, competition with immobilised ligand | 1 µM | 89 |
| C[C@H]1CCN(c2nccc(-c3cnn4ncccc34)n2)C1 | binding | 1 µM | 84 |
| C[C@@H](c1ccc(-n2cnc3c(N)ncnc32)cc1)N1CCc2nn(C)c(Cc3ccccc3)c2C1=O | binding, competition with immobilised ligand | 0.1 µM | 87 |
| CC(=O)N1CCC(c2ccc(C(=O)NC(=N)N)cc2C(F)(F)F)CC1 | cell-free assay, competition with immobilised ligand | 1 µM | 100 |
| CN(C)c1nccc(-c2cnn3ncccc23)n1 | binding | 1 µM | 46 |
